Assay results collected from several papers.
Compare with care: the assays were run in different laboratories.
Target: 3-phosphoinositide-dependent protein kinase 1 (PDPK1, Homo sapiens, UniProt O15530)
One construct used (O15530 1-556): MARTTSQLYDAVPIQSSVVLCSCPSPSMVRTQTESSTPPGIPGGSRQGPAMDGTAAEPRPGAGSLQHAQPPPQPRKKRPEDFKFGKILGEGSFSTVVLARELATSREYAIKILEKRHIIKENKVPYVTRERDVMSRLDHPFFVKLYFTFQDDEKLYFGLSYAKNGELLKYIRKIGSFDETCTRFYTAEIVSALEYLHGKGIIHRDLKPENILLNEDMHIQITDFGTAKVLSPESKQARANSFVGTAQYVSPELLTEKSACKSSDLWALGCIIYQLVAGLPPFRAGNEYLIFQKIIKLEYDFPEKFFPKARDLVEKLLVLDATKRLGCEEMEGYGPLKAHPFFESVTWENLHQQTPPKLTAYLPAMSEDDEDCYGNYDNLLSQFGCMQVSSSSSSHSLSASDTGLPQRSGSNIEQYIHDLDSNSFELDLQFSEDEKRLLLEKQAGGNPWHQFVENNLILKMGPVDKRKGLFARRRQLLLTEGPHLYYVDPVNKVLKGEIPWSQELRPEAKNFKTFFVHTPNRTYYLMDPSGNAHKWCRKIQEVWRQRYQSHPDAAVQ

For `COc1cc(Nc2cnc(C#N)c(O[C@H](C)CN(C)C)n2)ncc1-c1cnn(C)c1`, the remaining activity was 76% (enzyme activity; inhibitor; radiometric; 1 µM).
The remaining signal of `CS(=O)(=O)CCNCc1ccc(-c2ccc3ncnc(Nc4ccc(OCc5cccc(F)c5)c(Cl)c4)c3c2)o1` is reported as 86.4% (cell-free assay; 0.5 µM).
With `Cn1c(=O)n(-c2ccc(C(C)(C)C#N)cc2)c2c3cc(-c4cnc5ccccc5c4)ccc3ncc21` the remaining activity was 98% (enzyme activity; inhibitor; 10 µM).
The activity vs control of `COc1cc(/C=C/C(=O)CC(=O)/C=C/c2ccc(O)c(OC)c2)ccc1O` is reported as 90% (enzyme activity; inhibitor; 1 µM).
With `Cc1ccc(NC(=O)c2ccc(C)c(C(F)(F)F)c2)cc1C#Cc1nn(C2CCC(O)CC2)c2ncnc(N)c12` (stereo not shown) the remaining signal was 113% (cell-free assay; 10 µM).
The remaining signal of `CCN(CC)CCNC(=O)c1c(C)[nH]c(/C=C2\C(=O)Nc3ccc(F)cc32)c1C` is reported as 81.6% (cell-free assay; 0.5 µM).
The remaining binding of `O=C(N[C@H]1CCCCC/C=C\C2C[C@@]2(C(=O)O)NC(=O)[C@@H]2C[C@@H](Oc3ccncc3)CN2C1=O)OC1CCCC1` (stereo partly shown) is reported as 92% (binding; competition with immobilised ligand; 1 µM).
`CCCOc1ccc(OC)c(F)c1C(=O)c1ccc(C(=O)N[C@@H]2CNC[C@H]2NC(=O)c2ccc3[nH]ncc3c2)cc1` has a remaining activity of 102% (enzyme activity; inhibitor; 10 µM).
With `O=C1Nc2ccc(Cl)cc2C1=Cc1cc(Cl)c(O)c(Cl)c1` the remaining signal was 103% (cell-free assay; 0.5 µM).
With `CNC(=O)c1ccc(Nc2ncc(C(F)(F)F)c(NCc3nccnc3N(C)S(C)(=O)=O)n2)cc1` the remaining binding was 81% (cell-free assay; competition with immobilised ligand; 0.1 µM).
With `C[S+]([O-])c1ccc(-c2nc(-c3ccncc3)c(-c3ccc(F)cc3)[nH]2)cc1` (stereo not shown) the remaining signal was 96.3% (cell-free assay; 0.5 µM).
With `Cc1cnc(NC2CCOCC2)nc1-n1cnc(C(=O)NC(CN)c2cc(F)cc(Cl)c2)c1` (stereo not shown) the remaining activity was 84% (enzyme activity; inhibitor; radiometric; 1 µM).
`CC(C)(C)c1nc(-c2cccc(NS(=O)(=O)c3c(F)cccc3F)c2F)c(-c2ccnc(N)n2)s1` has a remaining activity of 94% (enzyme activity; inhibitor; radiometric; 1 µM).
With `Cc1c(NC(=O)c2cc(C(N)=O)nc3cc(F)ccc23)c(C(F)(F)F)nn1Cc1ccc(C(C)(C)C)cc1` the remaining binding was 94% (cell-free assay; competition with immobilised ligand; 1 µM).
For `CC(C)(O)[C@H]1CC[C@H](Nc2ccc3ncc(-c4cccc(C(F)(F)F)c4)n3n2)CC1`, the remaining activity was 105% (enzyme activity; inhibitor; 1 µM).
`O=C1NC(c2ccccn2)Sc2ccccc21` (stereo not shown) gave a remaining binding of 97% (cell-free assay; competition with immobilised ligand; 1 µM).
For `N#CCCc1ccc2c(c1)-c1[nH]c3ccc([N+](=O)[O-])cc3c1CC(=O)N2`, the remaining signal was 79.8% (cell-free assay; 0.5 µM).
With `O=C(O)[C@@H]1[C@@H](Cn2nnc3ccccc3c2=O)CC[C@H]1C(=O)c1ccc(OCCC2CCOCC2)cc1` the remaining binding was 80% (cell-free assay; competition with immobilised ligand; 1 µM).
`Cc1ccc(C(=O)NCc2ccsc2)cc1C#Cc1cn(C(C)C)c2ncnc(N)c12` has an activity vs control of 98% (enzyme activity; inhibitor; 1 µM).
For `COc1cccc(CNC(=O)c2nc3scc(COCc4ccc(C(=O)O)cc4)c3c(=O)[nH]2)c1`, the remaining binding was 87.8% (cell-free assay; competition with immobilised ligand; 1 µM).
With `O=C(Nc1cnn(-c2csc(C(=O)NC3COC3)c2)c1)Nc1c(F)cccc1Cl` the remaining activity was 99.6% (enzyme activity; inhibitor; 5 µM).
For `CC(=O)C1=C(C)N(c2cccc(C(F)(F)F)c2)C(=O)N[C@@H]1c1ccc(C#N)nc1`, the remaining binding was 93.4% (cell-free assay; competition with immobilised ligand; 1 µM).
For `Nc1ncnc2occ(-c3ccc(NC(=O)Nc4cc(C(F)(F)F)ccc4F)cc3)c12`, the remaining signal was 4.3% (cell-free assay; inhibitor; 20 µM).
`c1ccc(N2CCN(Cc3nc4ccccc4[nH]3)CC2)nc1` gave a remaining binding of 89% (binding; competition with immobilised ligand; 1 µM).
`Nc1nc(NC2CCCCC2)sc1C(=O)c1ccccc1` gave a remaining activity of 106% (enzyme activity; inhibitor; 10 µM).
